An excerpt weighted towards active compounds, which were near 1.8% of everything screened.
LANA-H2B inh = blockers of LANA interaction with H2A/H2B – biochemical, FP readout, HTS, primary screen. inhibition, % (concentration not given with the values). 320,000 compounds, 0.6% hits. Protein LANA1 (Human herpesvirus 8 type P (isolate GK18)), Q9QR71. cell-free LANA-H2A/H2B peptide, fluorescence polarization; in the data active means inhibition mostly above about 10%, no sharp cut-off; inactive means mostly below about 6.7%
AI-2 QS modul = Vibrio harveyi AI-2 quorum sensing modulators, primary screen, JMH597 strain, luminescence/OD600 ratio; Vibrio harveyi JMH597 AI-2 luminescence/OD600 ratio, 9 h; hits give low values; strain lacks LuxN and CqsS sensors; 0 = neutral-control median; activity change, % at 7.5 µM; 300,000 compounds, 0.4% hits; AID 2094, 2009; in the data active means activity change below about -75%, passing the limit was not always enough;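 further: luminescence divided by OD600 gain over 9 h not by final OD600 alone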
HDAC3 inhib = HDAC3 deacetylase inhibitors, primary screen, biochemical, fluorescence, cell-free homogeneous | Histone deacetylase 3 (Homo sapiens), O15379 | recombinant HDAC3, fluorogenic peptide/trypsin coupled | inhibition, % at 8.3 µM | 320,000 compounds, 0.15% hits | AID 2718, 2010; in the data active means inhibition above about 26%, passing the limit was not always enough
Target sequence (O15379 whole entry, looked up): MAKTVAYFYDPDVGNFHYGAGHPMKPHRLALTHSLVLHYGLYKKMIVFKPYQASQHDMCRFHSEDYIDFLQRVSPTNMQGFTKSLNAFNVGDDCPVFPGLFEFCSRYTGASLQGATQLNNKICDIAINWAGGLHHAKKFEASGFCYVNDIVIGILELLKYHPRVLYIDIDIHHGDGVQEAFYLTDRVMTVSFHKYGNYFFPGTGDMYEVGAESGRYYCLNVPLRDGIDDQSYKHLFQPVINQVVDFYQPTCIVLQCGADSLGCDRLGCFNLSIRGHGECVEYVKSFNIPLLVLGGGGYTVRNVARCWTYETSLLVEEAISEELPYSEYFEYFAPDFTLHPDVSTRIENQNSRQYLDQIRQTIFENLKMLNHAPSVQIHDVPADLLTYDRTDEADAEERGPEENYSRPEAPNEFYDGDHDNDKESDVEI
A1 inh = caspase 3/7 activation in MEF A1-2A-BIM cells, primary screen, A1 inhibitor project, cell-based, luminescence, HTS. Caspase-Glo 3/7 luminescence, 3 h; percent of clofoctol response, vehicle zero. caspase activation, % (concentration not given with the values). 330,000 compounds, 0.066% hits. AID 2462, 2010;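 active means over half of replicate activation scores above 10%, or exactly half above 10 with the replicate mean above 10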
ATG4B inhibitor = ATG4B protease inhibitors, primary screen, biochemical, fluorescence, uHTS; Cysteine protease ATG4B (Homo sapiens), Q9Y4P1; ATG4B cleavage of LC3-PLA2, NBD-HPC fluorescence, 1 h; inhibition, % at 8.33 µM; 340,000 compounds, 0.51% hits; AID 504462, 2011; in the data active means inhibition above about 40%
HKDC1 inh = HKDC1 hexokinase inhibitors, primary screen, biochemical, fluorescence, uHTS; recombinant HKDC1, G6PDH/diaphorase resazurin coupled fluorescence; inhibition, % at 20 µM; 340,000 compounds, 0.16% hits; AID 493160, 2011;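 active means inhibition above about 35% when tested at 20 µM, limit read from the data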
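Test system: HK5 enzyme. Quantity: 5 µg/mL HK5 final. Reagent: glucose and ATP substrates. Schedule: 90 min reaction incubation at room temperature, dark. Technique: resazurin-to-resorufin fluorescence via G6PDH and diaphorase coupling, 525/613 nm. Control set: DMSO wells with and without enzyme mix.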
Hits are given with their value; . = inactive; ? = inconclusive; / = not tested or not shown.

SMILES | LANA-H2B inh | AI-2 QS modul | HDAC3 inhib | A1 inh | ATG4B inhibitor | HKDC1 inh
CCCCCCc1cc2cc(-c3nnc(-c4ccccc4OC)o3)c(=O)oc2cc1O | 10.3 | . | . | . | . | .
Cc1cc(=O)[nH]c2ccc(S(=O)(=O)N3CCOCC3)cc12 | . | . | . | . | . | .
COc1ccc(S(=O)(=O)N2CCC(C(=O)N3CCc4ccccc4C3)CC2)cc1 | . | . | . | . | . | .
CC(C)(C)n1nnnc1C(c1cccs1)N(Cc1ccc(Cl)cc1)CC1CCCO1 (stereo not given) | . | . | . | . | . | .
COc1cccc(C(=O)NC2CC3CCCC(C2)N3CC(=O)Nc2ccccc2)c1 (stereo not given) | . | . | . | . | . | .
COCCNC(=O)C1CC2Cn3c(nc4ccccc43)C2N1C (stereo not given) | . | . | . | . | . | .
O=[N+]([O-])c1ccc2nc(NN=Cc3ccc(O)cc3)sc2c1 | / | / | / | / | . | .
O=S(=O)(c1cccs1)N1CCN(c2ccccc2F)CC1 | . | . | . | . | . | .
Nn1c(SCC(=O)Nc2ccc3c(c2)OCCO3)nncc1=O | 13 | . | . | . | . | .
Cn1c(SCC(=O)Nc2ccc(C(N)=O)cc2)nnc1-c1cccs1 | 16 | . | . | . | . | .
COc1ccc(C(=O)Oc2cc(N)n(S(=O)(=O)c3ccccc3)n2)cc1 | . | . | ? | . | . | .
COc1cccc2c1OC1(C)CC2NC(=O)N1c1cccc(C(=O)N2CCN(c3ccccn3)CC2)c1 (stereo not given) | . | . | . | . | . | .
CCN(Cc1nc(-c2ccccc2)no1)C(=O)c1ccoc1C | . | . | . | . | . | .
CCC(C)NC(=O)CSc1nc2ccccc2c(=O)n1-c1c(C)n(C)n(-c2ccccc2)c1=O (stereo not given) | 100.2 | . | . | . | . | .
CCOC(=O)CCCCC1C(CCCC(=O)OCC)C=NN1C (stereo not given) | / | / | / | / | . | .
CCCCCC(=O)Nc1cccc2ccccc12 | . | . | ? | . | . | .
Cc1ccc(S(=O)(=O)CCC(=O)OCC(=O)NC2CCS(=O)(=O)C2)cc1 (stereo not given) | 25 | . | . | . | . | .
C[C@@H]1ON(C)[C@H]2C[C@H]3c4cc(-c5cccc(F)c5)ccc4CCN3C(=O)[C@@H]12 | / | / | / | / | . | .
CN(Cc1ccccc1)C(=O)c1cccc(NC(=O)Cc2ccc(NC(=O)C3CCCN(C(=O)C4CCCC4)C3)cc2)c1 (stereo not given) | / | / | / | / | . | .
CCN(c1ccccc1)S(=O)(=O)c1ccc(Oc2ccccc2C(C)=O)nc1 | . | / | . | . | . | .
Cc1ccc(NC(=O)c2cc(N3C(=O)C=CC3=O)ccc2N2CCOCC2)cc1Cl | . | . | . | 15 | . | .
COc1ccc(CCc2nc(-c3ccc(-n4cccc4)cc3)no2)cc1 | . | . | . | . | . | .
CCCc1nc2sc3c(=O)[nH]cnc3c2c2c1CCCC2 | . | . | . | . | / | /
O=C(NCc1n[nH]c(=S)n1-c1cccc(Cl)c1)c1ccc(S(=O)(=O)N2CCCCC2)cc1 | . | . | . | . | . | .
CCS(=O)(=O)N1Cc2ccccc2CC1C(=O)N(C)CC(=O)Nc1ccc(F)c(F)c1F (stereo not given) | 32 | . | . | . | . | .
Cn1c(CC(=O)NNC(=O)c2cccnc2)nc2ccccc21 | 19 | / | . | . | . | .
CCCc1ccc(Oc2cn[nH]c2-c2ccc(O)c(C)c2O)cc1 | . | -94 | . | . | . | .
CCCOc1ccc(-c2nc(=S)[nH][nH]2)cc1 | . | -84 | . | . | . | .
COc1ccc(CCN2CC(C(=O)N(C)CC(=O)Nc3ccc(F)c(F)c3F)CC2=O)cc1OC (stereo not given) | / | / | / | / | . | .

Assay outcomes as filed in PubChem.
